Assays:
[1] = melting temperature; fluorescence melt of hairpins on a sequencing array, two-state fit, raised by 9.35 °C to match UV melts; settings: sodium 0.088 M
In short: (§1)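 In 50 mM Na-HEPES pH 8.0 containing 25 mM NaCl, hairpins from the library on a sequenced MiSeq flow cell were imaged for Cy3 fluorescence at 2.5 °C steps up to 60 °C, with Cy3 and quencher oligos annealed. After normalisation to pre-quench Cy3 and to control constructs, two-state fits with bootstrapping gave melting temperature and folding enthalpy. Four replicates were combined by inverse-variance weighting, and fitted temperatures were shifted up by 9.35 °C to match UV melts.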

[2] = folding enthalpy; higher = less favourable; fluorescence melt of hairpins on a sequencing array, two-state fit; settings: sodium 0.088 M
In short: as §1

Row | Sequence | Tm [1] | folding enthalpy [2]
1 | GTGATGCGAAAGCAACAC (((.(((....))).))) | 56.4 °C | -33.4 kcal/mol
2 | GCCTACCGAAAGGTTGGC (((.(((....))).))) | 62.5 °C | -35.4 kcal/mol
3 | GGATGGGGAAACTCATCC (((((.(....).))))) | 49.2 °C | -41 kcal/mol
4 | GTTTGGGGAAACCCGAAC (((.(((....))).))) | 49.3 °C | -36.5 kcal/mol
5 | GAACGAGCGAAAGCTTTC (((..(((....)))))) | 23.9 °C | -8.11 kcal/mol
6 | GCGATCTGTCGC ((((....)))) | 51.6 °C | -33.5 kcal/mol
7 | GACGCCGGAAACAGCGCC (.(((.(....).))).) | 31.8 °C | -17.8 kcal/mol
8 | GGTCAGCGAAAGCTTACC (((.(((....))).))) | 48.9 °C | -31.8 kcal/mol
9 | GGTACGGGAAACCACACC (((..((....))..))) | 33 °C | -16.2 kcal/mol
10 | GTACACGAAAGTGATTAC ((((((....)))..))) | 27.4 °C | -14.6 kcal/mol
11 | GTGAGTCGAAAGACCCAC (((.(((....))).))) | 49.3 °C | -29.4 kcal/mol
12 | GGACGAGGAAACTTGTCC ((((.((....)).)))) | 50.7 °C | -43.5 kcal/mol
13 | GCTAGACGAAAGTCAGC (((.(((....)))))) | 54.2 °C | -23.1 kcal/mol
14 | GTGCTAGGAAACTAGTGC (..((((....))))..) | 39.1 °C | -30.2 kcal/mol
15 | GATGAAGGAAACTTCGTC ((.((((....)))).)) | 42.4 °C | -27 kcal/mol
16 | GCGAGACGAAAGTCCCGC (((.(((....))).))) | 59 °C | -35.6 kcal/mol
17 | GTGCTGCCGAAAGGCCAC (((..(((....)))))) | 48.1 °C | -11.5 kcal/mol
18 | GCAGTGCGAAAGCATTGC (((.(((....))).))) | 58.9 °C | -55.4 kcal/mol
19 | GCGGGTTCCCGC ((((....)))) | 67.3 °C | -23.3 kcal/mol
20 | GTAATAACGAAAGTTTAC (((..(((....)))))) | 26.8 °C | -10.5 kcal/mol
21 | GCGGTAGGAAACTACCAC (.(((((....))))).) | 44.1 °C | -15.6 kcal/mol
22 | GATCTCGCGAGAGATC ((((((....)))))) | 64.2 °C | -42.1 kcal/mol
23 | GCAGACCGAAAGGTTTGC (((.(((....))).))) | 63.4 °C | -41.6 kcal/mol
24 | GTGTTCGGAAACGGATAC ((.(.((....)).).)) | 33.6 °C | -25.8 kcal/mol

Row | Sequence | Tm [1] | folding enthalpy [2]
25 | GCTGGGCGAAAGCCTTGC ((..(((....)))..)) | 53.2 °C | -17.1 kcal/mol
26 | GATTCCGGAAACGGAGTC ((.((((....)))).)) | 47.6 °C | -23.8 kcal/mol
27 | GACACCGAAAGGTTTGTC ((((((....)))..))) | 38.3 °C | -15.1 kcal/mol
28 | GATCTTGAGGAAGATC ((((((....)))))) | 36.8 °C | -24.9 kcal/mol
29 | GTAACCGAAAGGTCTTAC ((((((....)))..))) | 30.6 °C | -11.6 kcal/mol
30 | GCGCAGCGAAAGCTCGC (((.(((....)))))) | 63.3 °C | -15.8 kcal/mol
31 | GATCCTAGGAGGATC ((((((...)))))) | 54.1 °C | -35.3 kcal/mol
32 | GTCCATCGAAAGATCGAC (((.(((....))).))) | 35.5 °C | -31 kcal/mol
33 | CGAAATCGGAAACGATCG (((..(((....)))))) | 34 °C | -22.6 kcal/mol
34 | GCTTAAACGAAAGTTAGC (((..(((....)))))) | 33.9 °C | -16.2 kcal/mol
35 | GTGCTCGGAAACGAGTAC ((.((((....)))).)) | 55.4 °C | -43.8 kcal/mol
36 | GTGATCACGAAAGTGCAC (((..(((....)))))) | 30.7 °C | -12.5 kcal/mol
37 | GTGGGAGAAATCCCAC ((((((....)))))) | 58.8 °C | -28.3 kcal/mol
38 | GTTACCGAAAGGTTAAC ((((((....))).))) | 41.9 °C | -15.4 kcal/mol
39 | GAGTTACGAAAGTACTC (((.(((....)))))) | 43.2 °C | -25.4 kcal/mol
40 | GAAGGGCCGAAAGGCTTC (((..(((....)))))) | 23 °C | -7.08 kcal/mol
41 | GCTATACGAAAGTAAGC (((.(((....)))))) | 40.6 °C | -22.3 kcal/mol
42 | GCGGGGCGAAAGCGCTGC ((.(.((....)).).)) | 66.4 °C | -35.9 kcal/mol
43 | GATCCCAATCGGGATC ((((((....)))))) | 61.6 °C | -40.2 kcal/mol
44 | GCTACACGAAAGTGCAGC (((.(((....))).))) | 53.1 °C | -42.1 kcal/mol
45 | GTGGACGAAAGTCTCAC ((((((....))).))) | 46.6 °C | -20.1 kcal/mol
46 | GTCTGCGAAAGCAGGAC ((((((....))).))) | 57.8 °C | -11.4 kcal/mol
47 | GATCAAGACCTTGATC ((((((....)))))) | 50.1 °C | -40.2 kcal/mol
48 | GACTCAGGAAACTGAGCC (.(((((....))))).) | 43.6 °C | -16.5 kcal/mol

Row | Sequence | Tm [1] | folding enthalpy [2]
49 | GCGTGGTTACGC ((((....)))) | 54.9 °C | -21.7 kcal/mol
50 | GGTCTCTCGAAAGAGACC (((..(((....)))))) | 60.5 °C | -35.3 kcal/mol
51 | GGCCACGAAAGTGCTGCC ((((((....)))..))) | 48.8 °C | -20.4 kcal/mol
52 | GATTTTGGAAACAAAGTC ((.((((....)))).)) | 35.3 °C | -27.5 kcal/mol
53 | GATCTGATTCAGATC ((((((...)))))) | 48.7 °C | -35.8 kcal/mol
54 | GGGCCCCGAAAGGGACCC (((.(((....))).))) | 69 °C | -26 kcal/mol
55 | GATAACGGAAACGCTATC ((((.((....)).)))) | 34.4 °C | -29.5 kcal/mol
56 | GCGAGCGATCGC ((((....)))) | 53.5 °C | -25.3 kcal/mol
57 | GCCCTACGAAAGTAGGC (((.(((....)))))) | 56.8 °C | -13 kcal/mol
58 | GATCGTTCGGACGATC ((((((....)))))) | 56.9 °C | -37.8 kcal/mol
59 | GGCCTCGAAAGAGCGGCC ((((((....)))..))) | 51.8 °C | -29.1 kcal/mol
60 | GTGTTCGAAAGAACCCAC ((((((....)))..))) | 33.1 °C | -11.7 kcal/mol
61 | GCAGAGCGAAAGCTATGC (((.(((....))).))) | 59.7 °C | -44.8 kcal/mol
62 | GTCATACGAAAGTAGGAC (((.(((....))).))) | 53.9 °C | -29.3 kcal/mol
63 | GACAGCGGAAACACTGTC (((((.(....).))))) | 46.6 °C | -33.4 kcal/mol
64 | GATGGCGAAAGCCGAATC ((((((....)))..))) | 34.4 °C | -8.36 kcal/mol
65 | GTGGAGGGAAACCTCCAC (((((((....))))))) | 66.5 °C | -40.9 kcal/mol
66 | GATCTACCATTAGATC ((((((....)))))) | 37.9 °C | -33.2 kcal/mol
67 | GCGATTCGAAAGAACGC (((.(((....)))))) | 52.8 °C | -30.2 kcal/mol
68 | GATCGATGCCTCGATC ((((((....)))))) | 52.5 °C | -38.1 kcal/mol
69 | GCAAGCGAAAGCTCCTGC ((((((....)))..))) | 30.9 °C | -10.1 kcal/mol
70 | GCTTTTCGAAAGAAGAGC (((.(((....))).))) | 47.4 °C | -30.7 kcal/mol
71 | GCAGTGCGAAAGCGCGGC ((.(.((....)).).)) | 66.7 °C | -31 kcal/mol
72 | GCTGTGCGAAAGCAAGGC ((..(((....)))..)) | 50.6 °C | -20 kcal/mol

Row | Sequence | Tm [1] | folding enthalpy [2]
73 | GCTGCGCGAAAGCTGAGC (((..((....))..))) | 43.8 °C | -13.2 kcal/mol
74 | GTGATCGAAAGATAGCAC ((((((....)))..))) | 28.3 °C | -15.6 kcal/mol
75 | GGTTATGGAAACATAGCC ((.((((....)))).)) | 43.8 °C | -31.1 kcal/mol
76 | GATCAATTTTTGATC ((((((...)))))) | 45.9 °C | -33.6 kcal/mol
77 | GATCTGTCTCAGATC ((((((...)))))) | 49.3 °C | -28.1 kcal/mol
78 | GATCCCAATTGGGATC ((((((....)))))) | 61.5 °C | -38.2 kcal/mol
79 | GATCGGGTAGCCGATC ((((((....)))))) | 62 °C | -41.9 kcal/mol
80 | GTAAATCCGAAAGGATAC (((..(((....)))))) | 33.8 °C | -11 kcal/mol
81 | GCGTTAAGACGC ((((....)))) | 54 °C | -22.4 kcal/mol
82 | GCACCGACGAAAGTCTGC (((..(((....)))))) | 35.3 °C | -16.7 kcal/mol
83 | GCACAAGGAAACTTGCGC ((.((((....)))).)) | 48.4 °C | -37.9 kcal/mol
84 | GATCCCGGGGGGGATC ((((((....)))))) | 62 °C | -33.7 kcal/mol
85 | GCTGTGCGAAAGCCCTGC ((.(.((....)).).)) | 41.9 °C | -15.3 kcal/mol
86 | GATCAGCCATCTGATC ((((((....)))))) | 49.4 °C | -37.4 kcal/mol
87 | GATCTGCCTCAGATC ((((((...)))))) | 48.7 °C | -29.1 kcal/mol
88 | GTCATCGGAAACGGTGAC ((((.((....)).)))) | 55 °C | -38.1 kcal/mol
89 | GACGCCGAAAGGCACGTC ((((((....)))..))) | 48.5 °C | -13.4 kcal/mol
90 | ACACAGAAATGTGT (((((....))))) | 45.9 °C | -14.7 kcal/mol
91 | GATCTTGGAGAAGATC ((((((....)))))) | 43.9 °C | -29.8 kcal/mol
92 | GATTGTGGAAACGCAATC (((((.(....).))))) | 47.2 °C | -35.5 kcal/mol
93 | GGTTTCGAAAGAAAAACC ((((((....)))..))) | 33.6 °C | -23.4 kcal/mol

Source: the array DNA melting data of Ke et al. (doi:10.1101/2024.01.08.574731)
